Laboratory results published in ChEMBL document CHEMBL1145132, “N-hydroxy-3-phenyl-2-propenamides as novel inhibitors of human histone deacetylase with in vivo antitumor activity: discovery of (2E)-N-hydroxy-3-[4-[[(2-hydroxyethyl)[2-(1H-indol-3-yl)ethyl]amino]methyl]phenyl]-2-propenamide (NVP-LAQ824)” (J Med Chem, 2003).
Where “and” joins values, the source holds several entries; their conditions need not be identical. Identical values can stand only once.

Key:
[1] = test system: HCT-116; assay: Inhibitory activity against HCT116 human colon cell growth; assay type: functional, cell-based
[2] = test system: NCI-H1299; assay: Inhibitory activity against H1299 human lung carcinoma cell growth; assay type: functional, cell-based
[3] = biological target: Histone deacetylase; assay: Inhibitory activity against histone deacetylase (HDAC) enzyme obtained from H1299 human lung carcinoma cell lysates
[4] = test system: Mus musculus; assay: Compound was tested for efficacy in athymic mice bearing HCT116 subcutaneous tumor xenografts at a dose of 10 mg/kg and change in the body weight of the mouse was evaluated; assay type: functional
Procedure, shortened: (§1)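 Female outbred athymic nu/nu mice, ≈10⁶ HCT116 cells injected sc in right axillary region under anesthesia; treatment began when tumors ≈100 mm³ (day 13 post-implant), groups of eight balanced on tumor volume. Compound given iv as lactate salt in 10% DMSO/D5W, qd 5×/week for 15 doses. Individual body weights recorded once weekly; % change from start reported.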

[5] = test system: Mus musculus; assay: Compound was tested for maximum tolerated dose (MTD) that resulted in no deaths when administered intravenously for five days; assay type: functional
Procedure, shortened: (§2)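 Athymic mice, four per group, dosed iv once daily for five consecutive days, up to a maximum of 200 mg/kg/day. Compound given as the lactate salt in 10% DMSO in 5% dextrose/water (final DMSO 10%). MTD taken as the highest dose that caused no deaths.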

[6] = test system: Mus musculus; assay: Ratio of the change in tumor volume of treated animals to the change in tumor volume of control animals at a dose of 10 mg/kg; assay type: functional
Procedure, shortened: (§3)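 HCT116 sc xenografts (≈10⁶ cells) in female athymic nude mice, eight per group, treated from ≈100 mm³ tumors with iv lactate salt in 10% DMSO/D5W qd 5×/week for 10 or 15 doses. Tumors measured weekly; % T/C = change in treated tumor volume over change in vehicle-control tumor volume; one-tailed Student's t-test.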

[7] = test system: Mus musculus; assay: Compound was tested in vivo for efficacy in athymic mice bearing HCT116 subcutaneous tumor xenografts at a dose of 20 mg/kg and change in the body weight of the mouse was evaluated; assay type: functional; procedure, shortened: as §1
[8] = test system: Mus musculus; assay: Ratio of the change in tumor volume of treated animals to the change in tumor volume of control animals at a dose of 20 mg/kg; assay type: functional; procedure, shortened: as §3
[9] = test system: Mus musculus; assay: Compound was tested in vivo for maximum tolerated dose (MTD) that resulted in no deaths when administered intravenously for five days; assay type: functional; procedure, shortened: as §2
[10] = test system: Mus musculus; assay: Ratio of the change in tumor volume of treated animals to the change in tumor volume of control animals at a dose of 50 mg/kg; assay type: functional; procedure, shortened: as §3
[11] = test system: Mus musculus; assay: Compound was tested for efficacy in athymic mice bearing HCT116 subcutaneous tumor xenografts at a dose of 50 mg/kg and change in the body weight of the mouse was evaluated; assay type: functional; procedure, shortened: as §1
[12] = test system: Mus musculus; assay: Compound was tested in vivo for efficacy in athymic mice bearing HCT116 subcutaneous tumor xenografts at a dose of 50 mg/kg and change in the body weight of the mouse was evaluated; assay type: functional; conditions: route intravenous; procedure, shortened: as §1
[13] = test system: Mus musculus; assay: Ratio of the change in tumor volume of treated animals to the change in tumor volume of control animals at a dose of 25 mg/kg; assay type: functional; procedure, shortened: as §3
[14] = test system: Mus musculus; assay: Compound was tested in vivo for efficacy in athymic mice bearing HCT116 subcutaneous tumor xenografts at a dose of 10 mg/kg and change in the body weight of the mouse was evaluated; assay type: functional; conditions: route intravenous; procedure, shortened: as §1
[15] = test system: Mus musculus; assay: Compound was tested in vivo for efficacy in athymic mice bearing HCT116 subcutaneous tumor xenografts at a dose of 100 mg/kg and change in the body weight of the mouse was evaluated; assay type: functional; conditions: route intravenous; procedure, shortened: as §1
[16] = test system: Mus musculus; assay: Compound was tested in vivo for efficacy in athymic mice bearing HCT116 subcutaneous tumor xenografts at a dose of 25 mg/kg and change in the body weight of the mouse was evaluated; assay type: functional
[17] = test system: Mus musculus; assay: Ratio of number of deaths of mice to the number of mice tested was determined at a dose of 100 mg/kg; dead/total = 0 / 8; assay type: functional
Procedure, shortened: (§4)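 Female outbred athymic nu/nu mice, eight per group, carrying subcutaneous right-axillary HCT116 (≈10⁶ cells) or A549 (≈10⁷ cells) xenografts, started treatment at ≈100 mm³ tumour volume. Drug given as lactate salt in 10% DMSO/D5W, iv qd 5×/week for 15 doses. Body weights and tumours recorded weekly; deaths counted per group as dead/total.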

[18] = test system: Mus musculus; assay: Ratio of number of deaths of mice to the number of mice tested was determined at a dose of 10 mg/kg; dead/total = 0 / 8; assay type: functional; procedure, shortened: as §4
[19] = test system: Mus musculus; assay: Ratio of the change in tumor volume of treated animals to the change in tumor volume of control animals at a dose of 100 mg/kg; assay type: functional; procedure, shortened: as §3
[20] = test system: Mus musculus; assay: Ratio of number of deaths of mice to the number of mice tested was determined at a dose of 50 mg/kg; dead/total = 0 / 8; assay type: functional; procedure, shortened: as §4
[21] = test system: Mus musculus; assay: Compound was tested in vivo for efficacy in athymic mice bearing HCT116 subcutaneous tumor xenografts at a dose of 30 mg/kg and change in the body weight of the mouse was evaluated; assay type: functional; procedure, shortened: as §1
[22] = test system: Mus musculus; assay: Ratio of the change in tumor volume of treated animals to the change in tumor volume of control animals at a dose of 30 mg/kg; assay type: functional; procedure, shortened: as §3
[23] = test system: Mus musculus; assay: Ratio of the change in tumor volume of treated animals to the change in tumor volume of control animals at a dose of 75 mg/kg; assay type: functional; procedure, shortened: as §3
[24] = test system: Mus musculus; assay: Compound was tested for efficacy in athymic mice bearing HCT116 subcutaneous tumor xenografts at a dose of 75 mg/kg and change in the body weight of the mouse was evaluated; assay type: functional
[25] = test system: Mus musculus; assay: Compound was tested for efficacy in athymic mice bearing HCT116 subcutaneous tumor xenografts at a dose of 45 mg/kg and change in the body weight of the mouse was evaluated; assay type: functional
[26] = test system: Mus musculus; assay: Ratio of the change in tumor volume of treated animals to the change in tumor volume of control animals at a dose of 45 mg/kg; assay type: functional; procedure, shortened: as §3

| SMILES | IC50 [1] [nM] | IC50 [2] [nM] | IC50 [3] [nM] | also measured |
| --- | --- | --- | --- | --- |
| O=C(/C=C/c1ccc(CN(CCOC(=O)NCc2ccoc2)CCc2c[nH]c3ccccc23)cc1)NO | 15 | 180 | 370 | – |
| O=C(/C=C/c1ccc(CN(CCc2c[nH]c3ccccc23)C(CO)CO)cc1)NO | 160 | 2500 | 52 | – |
| O=C(/C=C/c1ccc(CNCCn2c3ccccc3c3ccccc32)cc1)NO | 10 | 100 | 66 | Body weight change [4]: -3.7%; MTD [5]: 10 mg/kg; T/C [6]: 85% |
| O=C(/C=C/c1ccc(CNCCc2cn(CC3CC3)c3ccccc23)cc1)NO | 30 | 250 | 84 | Body weight change [7]: -0.9%; T/C [8]: 81%; MTD [9]: 20 mg/kg |
| O=C(/C=C/c1ccc(CNCCc2c[nH]c3ccc(OCc4ccccc4)cc23)cc1)NO | 40 | 65 | – | T/C [10]: 45%; MTD [5]: 50 mg/kg; Body weight change [11]: -3% |
| O=C(/C=C/c1ccc(CN2CCc3c([nH]c4ccccc34)C2)cc1)NO | 430 | 2900 | 118 | – |
| O=C(/C=C/c1ccc(CN[C@H](CO)Cc2c[nH]c3ccccc23)cc1)NO | 50 | 810 | 27 | – |
| O=C(/C=C/c1ccc(CN(CCCc2ccccc2)Cc2cccnc2)cc1)NO | 420 | 1700 | 164 | – |
| COc1ccccc1NCCNCc1ccc(/C=C/C(=O)NO)cc1 | 170 | 2160 | 111 | – |
| O=C(/C=C/c1ccc(CNCCc2cc3ccccc3[nH]2)cc1)NO | 40 | 540 | 46 | – |
| O=C(/C=C/c1ccc(CNCc2c[nH]c3ccccc23)cc1)NO | 160 | 2200 | 59 | – |
| O=C(/C=C/c1ccc(CNCCc2coc3ccccc23)cc1)NO | 30 | 180 | 16 | T/C [10]: 49%; MTD [9]: 50 mg/kg; Body weight change [12]: 0.5% |
| O=C(/C=C/c1ccc(CN(CCO)CCc2cnc3ccccc3c2)cc1)NO | 40 | 530 | 24 | T/C [10]: 78%; MTD [9]: 50 mg/kg; Body weight change [12]: 3.1% |
| O=C(/C=C/c1ccc(CNCCCn2c3ccccc3c3ccccc32)cc1)NO | 160 | 1100 | 79 | – |
| O=C(/C=C/c1ccc(CN[C@@H](CO)Cc2c[nH]c3ccccc23)cc1)NO | 40 | 750 | 40 | – |
| Nc1ccccc1NC(=O)c1ccc(CNC(=O)OCc2ccccc2)cc1 | 670 | 6820 | > 10000 | – |
| O=C(/C=C/c1ccc(CNCCc2c[nH]c3ccc(F)cc23)cc1)NO | 30 | 310 | 14 | T/C [10]: 13%; T/C [13]: 19%; Body weight change [14]: -6.4%; Body weight change ([15]; 100 mg/kg): 6.7% and 7.5%; T/C [6]: 40%; Body weight change [16]: -6.6%; MTD [9]: 100 mg/kg; Ratio [17]: 0; Ratio [18]: 0; T/C ([19]; 100 mg/kg): 16% and 8%; Body weight change [12]: -1.7%; Ratio [20]: 0 |
| CC(C)N(CCc1c[nH]c2ccccc12)Cc1ccc(/C=C/C(=O)NO)cc1 | – | 30 | – | T/C [13]: 29%; Body weight change [16]: -4.1%; MTD [9]: 25 mg/kg |

| SMILES | IC50 [1] [nM] | IC50 [2] [nM] | IC50 [3] [nM] | also measured |
| --- | --- | --- | --- | --- |
| O=C(/C=C/c1ccc(CNCCc2cnc3ccccc3c2)cc1)NO | 40 | 500 | 67 | Body weight change [21]: -5.4%; MTD [9]: 30 mg/kg; T/C [22]: 77% |
| O=C(/C=C/c1ccc(CNCCCCc2c[nH]c3ccccc23)cc1)NO | 30 | 480 | 37 | – |
| O=C(/C=C/c1ccc(CN(CCCc2ccccc2)Cc2ccccn2)cc1)NO | 740 | 2740 | 278 | – |
| O=C(/C=C/c1ccc(NCCCc2c[nH]c3ccccc23)cc1)NO | 480 | 820 | 262 | – |
| O=C(/C=C/c1ccc(CN2CCC(c3c[nH]c4ccccc34)CC2)cc1)NO | 110 | 900 | 53 | – |
| O=C(/C=C/c1ccc(CNCCOc2ccccc2)cc1)NO | 160 | 1530 | 69 | – |
| Cn1cc(CCNCc2ccc(/C=C/C(=O)NO)cc2)c2ccccc21 | 10 | 170 | 23 | T/C [23]: 15%; MTD [5]: 75 mg/kg; Body weight change [24]: -3.2% |
| O=C(/C=C/c1ccc(CN(CCc2c[nH]c3ccccc23)Cc2ccccc2)cc1)NO | 120 | 2060 | 85 | – |
| O=C(/C=C/c1ccc(CNCCCc2ccccc2)cc1)NO | 50 | 800 | 150 | Body weight change [25]: -3.1%; MTD [5]: 45 mg/kg; T/C [26]: 86% |
| CC(NCCc1c[nH]c2ccccc12)c1ccc(/C=C/C(=O)NO)cc1 (stereo not drawn) | 15 | 480 | 23 | – |
| O=C(/C=C/c1ccc(CNCc2cc3ccccc3[nH]2)cc1)NO | 50 | 940 | 51 | – |
| COc1ccc2[nH]cc(CCNCc3ccc(/C=C/C(=O)NO)cc3)c2c1 | 30 | 580 | 14 | T/C [10]: 24%; T/C [13]: 38%; Body weight change [14]: -4.6%; Body weight change ([15]; 100 mg/kg): 7.4% and 12%; T/C [6]: 64%; Body weight change [16]: -5.5%; MTD [9]: 100 mg/kg; Ratio [17]: 0; Ratio [18]: 0; T/C ([19]; 100 mg/kg): 9% and 22%; Body weight change [12]: -8.1%; Ratio [20]: 0 |
| O=C(/C=C/c1ccc(CNCCCc2c[nH]c3ccccc23)cc1)NO | 100 | 1000 | 53 | – |
| O=C(/C=C/c1ccc(CNCCc2c[nH]c3ccccc23)cc1)NO | – | 400 | – | T/C [10]: 13%; T/C [13]: 40%; Body weight change [14]: -10.2%; Body weight change [15]: -9.4%; T/C [6]: 56%; Body weight change [16]: -7%; MTD [9]: 100 mg/kg; T/C [19]: 17%; Body weight change [12]: -7.3% |
| O=C(/C=C/c1ccc(CNCCc2ccc3c(c2)OCO3)cc1)NO | 50 | 500 | 30 | – |
| O=C(/C=C/c1ccc(CN(CCc2c[nH]c3ccccc23)C2CCCCC2)cc1)NO | 17 | 40 | 20 | – |
| Cc1nc2ccccc2n1CCNCc1ccc(/C=C/C(=O)NO)cc1 | 200 | 2750 | 38 | – |
| CC(Cc1c[nH]c2ccccc12)NCc1ccc(/C=C/C(=O)NO)cc1 (stereo not drawn) | 20 | 410 | 24 | – |
